Experimental data taken from ChEMBL document CHEMBL1134502, “Aromatic quinolinecarboxamides as selective, orally active antibody production inhibitors for prevention of acute xenograft rejection” (J Med Chem, 2001).

Key:
Jurkat = test: In vitro inhibition of Jurkat cell proliferation.; format: functional, cell-based; conditions: Homo sapiens
Summary of the method: (§1)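 Murine B-cells stimulated with TNP-LPS (T-cell-independent type 1) were read for antibody production, the mouse MLR for T-cell activity, and Jurkat proliferation for cytotoxicity. Values are IC50 ± SE in µM, the mean of at least four independent determinations.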

Mus musculus [1] = species on record: Mus musculus; test: In vitro T-cell immunosuppressive activity in the mouse mixed lymphocyte reaction (MLR); format: functional; summary of the method: as §1
Mus musculus [2] = test: In vivo inhibition of TNP-specific immunoglobulin G production at 10 mg/kg/day oral administration.; format: functional
Summary of the method: (§2)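 OF1 mice were immunized iv with TNP-LPS and dosed on day 0 plus the three following days (four doses). The sc vehicle was polyethoxylated castor oil/EtOH; the po vehicle was Labrafil/EtOH/corn oil. Mice were bled on day 6, and serum DNP-specific IgM or IgG was titred by ELISA on DNP-BSA plates at a defined OD405.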

Mus musculus [3] = test: In vivo inhibition of TNP-specific immunoglobulin G production at 3 mg/kg/day subcutaneous administration.; format: functional; conditions: sc; summary of the method: as §2
Mus musculus [4] = test: In vivo inhibition of TNP-specific immunoglobulin G production at 30 mg/kg/day subcutaneous administration.; format: functional; conditions: sc; summary of the method: as §2
Mus musculus [5] = test: In vivo inhibition of TNP-specific immunoglobulin G production at 50 mg/kg/day subcutaneous administration.; format: functional; conditions: sc; summary of the method: as §2
Mus musculus [6] = test: In vivo inhibition of TNP-specific immunoglobulin M production at 10 mg/kg/day, po; format: functional; summary of the method: as §2
Mus musculus [7] = test: In vivo inhibition of TNP-specific immunoglobulin M production at 3 mg/kg/day, sc; format: functional; conditions: route subcutaneous; summary of the method: as §2
Mus musculus [8] = test: In vivo inhibition of TNP-specific immunoglobulin M production at 30 mg/kg/day, sc; format: functional; conditions: route subcutaneous; summary of the method: as §2
Mus musculus [9] = test: In vivo inhibition of TNP-specific immunoglobulin M production at 50 mg/kg/day, sc; format: functional; conditions: route subcutaneous; summary of the method: as §2
Mus musculus [10] = test: Survival period of mice in days after xenotransplantation and for a dose of 3 mg/kg (Histology = antibody-mediated rejection).; format: functional
Mus musculus [11] = test: Survival period of mice in days after xenotransplantation and for a dose of 30 mg/kg (Histology = antibody-mediated rejection, Chronic rejection).; format: functional
Mus musculus [12] = test: Survival period of mice in days after xenotransplantation and for a dose of 50 mg/kg (Histology = no antibody-mediated rejection).; format: functional
[13] = In vitro inhibition of Ab formation from trinitrophenyl-lipopolysaccharide (TNP-LPS) B-cells.; format: functional; conditions: Mus musculus; summary of the method: as §1

| SMILES | IC50 (Jurkat) [µM] | IC50 (Mus musculus [1]) [µM] | inhibition in vivo at 10 mg/kg/day (Mus musculus [2]) [%] | inhibition in vivo at 3 mg/kg/day (Mus musculus [3]) [%] | inhibition in vivo at 30 mg/kg/day (Mus musculus [4]) [%] | inhibition in vivo at 50 mg/kg/day (Mus musculus [5]) [%] | inhibition in vivo at 10 mg/kg/day (Mus musculus [6]) [%] | inhibition in vivo at 3 mg/kg/day (Mus musculus [7]) [%] | inhibition in vivo at 30 mg/kg/day (Mus musculus [8]) [%] | inhibition in vivo at 50 mg/kg/day (Mus musculus [9]) [%] | Survival (Mus musculus [10]) [days] | Survival (Mus musculus [11]) [days] | Survival (Mus musculus [12]) [days] | IC50 [13] [µM] |
| --- | --- | --- | --- | --- | --- | --- | --- | --- | --- | --- | --- | --- | --- | --- |
| C/C=C/C[C@@H](C)[C@@H](O)[C@H]1C(=O)N[C@@H](CC)C(=O)N(C)CC(=O)N(C)[C@@H](CC(C)C)C(=O)N[C@@H](C(C)C)C(=O)N(C)[C@@H](CC(C)C)C(=O)N[C@@H](C)C(=O)N[C@H](C)C(=O)N(C)[C@@H](CC(C)C)C(=O)N(C)[C@@H](CC(C)C)C(=O)N(C)[C@@H](C(C)C)C(=O)N1C [CYCLOSPORINE] | > 10 |  |  |  |  |  |  |  |  |  |  |  |  |  |
| Cc1oncc1C(=O)Nc1ccc(C(F)(F)F)cc1 [LEFLUNOMIDE] | 34.6 | 11.4 | < 0 | < 0 | 39 | 85 | 5 | < 0 | 37 | 71 | 7 | >7 | >28 | 5.1 |
